Assay results reported in ChEMBL document CHEMBL1681707, “Thienopyrrole acetic acids as antagonists of the CRTH2 receptor” (Bioorg Med Chem Lett, 2011).
Blank lines part the entries; values can stand above or below the compound they belong to.

Columns and labels:
[1] = molecular target: T1, Prostaglandin D2 receptor 2 (Homo sapiens, UniProt Q9Y5Y4); assay: Displacement of [3H]PGD2 from human CRTH2 receptor expressed in HEK293 cell membranes
T1 sequence (Q9Y5Y4 whole entry): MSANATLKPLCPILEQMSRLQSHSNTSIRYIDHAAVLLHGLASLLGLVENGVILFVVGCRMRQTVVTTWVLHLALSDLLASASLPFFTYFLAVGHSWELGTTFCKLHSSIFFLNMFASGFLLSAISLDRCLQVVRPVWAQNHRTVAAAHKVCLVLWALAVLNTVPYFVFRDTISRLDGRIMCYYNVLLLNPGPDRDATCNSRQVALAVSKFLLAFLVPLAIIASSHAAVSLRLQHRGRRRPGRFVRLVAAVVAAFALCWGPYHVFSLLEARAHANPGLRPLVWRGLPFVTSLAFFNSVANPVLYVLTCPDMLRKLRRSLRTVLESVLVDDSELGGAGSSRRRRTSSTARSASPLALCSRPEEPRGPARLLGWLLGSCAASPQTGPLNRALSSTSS
Summary of the method: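 Radioligand binding on membranes from HEK293.F cells transiently transfected with human CRTH2 cDNA. Test compounds dissolved in DMSO, run at 1% (v/v) final DMSO. PGD2 used at 1 μM final concentration. Values are means of n = 2-4 experiments.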

[2] = molecular target: T2, Prostaglandin D2 receptor (Homo sapiens, UniProt Q13258); assay: Displacement of [3H]PGD2 from human DP1 receptor expressed in HEK293 cell membranes
T2 sequence (Q13258 whole entry): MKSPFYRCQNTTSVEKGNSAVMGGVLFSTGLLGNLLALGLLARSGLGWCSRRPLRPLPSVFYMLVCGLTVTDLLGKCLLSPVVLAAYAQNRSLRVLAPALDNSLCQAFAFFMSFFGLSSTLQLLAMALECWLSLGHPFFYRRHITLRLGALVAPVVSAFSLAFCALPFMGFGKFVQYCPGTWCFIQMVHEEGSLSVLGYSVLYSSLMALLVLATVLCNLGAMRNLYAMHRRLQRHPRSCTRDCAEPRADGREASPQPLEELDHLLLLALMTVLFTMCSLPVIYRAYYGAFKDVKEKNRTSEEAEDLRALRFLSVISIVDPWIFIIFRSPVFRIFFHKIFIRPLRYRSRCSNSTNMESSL
Summary of the method: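 Radioligand binding on membranes from HEK293 cells expressing human DP-1. Test compounds dissolved in DMSO, run at 1% (v/v) final DMSO. PGD2 used at 1 μM final concentration.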

[3] = Metabolic stability in rat liver microsomes assessed as compound remaining after 30 mins; assay type: ADME, Microsome; conditions: read-out: Stability
Summary of the method: (§1)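 Incubation with rat or human liver microsomes for 30 min. Percent of parent remaining at 30 min reported.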

[4] = Metabolic stability in human liver microsomes assessed as compound remaining after 30 mins; assay type: ADME, Microsome; conditions: read-out: Stability; summary of the method: as §1
[5] = Cmax in BALB/c mouse at 30 mg/kg, po administered through 0.2 % Tween 80/0.5 % HPMC formulation; assay type: ADME, organism-based; design: dose 30 mg/kg, route oral; conditions: in vivo
Summary of the method: (§2)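 Oral dosing at 30 mpk in female BALB/c mice, given as a solution in 0.2% Tween 80/0.5% HPMC, as an early bioavailability assessment.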

[6] = AUC in BALB/c mouse at 30 mg/kg, po administered through 0.2 % Tween 80/0.5 % HPMC formulation; assay type: ADME, organism-based; design: dose 30 mg/kg, route oral; conditions: plasma; summary of the method: as §2
[7] = molecular target: Voltage-gated inwardly rectifying potassium channel KCNH2 (Homo sapiens, UniProt Q12809); assay: Displacement of [3H]Dofetilide from human hERG potassium channel expressed in HEK293 cell membranes
Voltage-gated inwardly rectifying potassium channel KCNH2, sequence (Q12809 whole entry): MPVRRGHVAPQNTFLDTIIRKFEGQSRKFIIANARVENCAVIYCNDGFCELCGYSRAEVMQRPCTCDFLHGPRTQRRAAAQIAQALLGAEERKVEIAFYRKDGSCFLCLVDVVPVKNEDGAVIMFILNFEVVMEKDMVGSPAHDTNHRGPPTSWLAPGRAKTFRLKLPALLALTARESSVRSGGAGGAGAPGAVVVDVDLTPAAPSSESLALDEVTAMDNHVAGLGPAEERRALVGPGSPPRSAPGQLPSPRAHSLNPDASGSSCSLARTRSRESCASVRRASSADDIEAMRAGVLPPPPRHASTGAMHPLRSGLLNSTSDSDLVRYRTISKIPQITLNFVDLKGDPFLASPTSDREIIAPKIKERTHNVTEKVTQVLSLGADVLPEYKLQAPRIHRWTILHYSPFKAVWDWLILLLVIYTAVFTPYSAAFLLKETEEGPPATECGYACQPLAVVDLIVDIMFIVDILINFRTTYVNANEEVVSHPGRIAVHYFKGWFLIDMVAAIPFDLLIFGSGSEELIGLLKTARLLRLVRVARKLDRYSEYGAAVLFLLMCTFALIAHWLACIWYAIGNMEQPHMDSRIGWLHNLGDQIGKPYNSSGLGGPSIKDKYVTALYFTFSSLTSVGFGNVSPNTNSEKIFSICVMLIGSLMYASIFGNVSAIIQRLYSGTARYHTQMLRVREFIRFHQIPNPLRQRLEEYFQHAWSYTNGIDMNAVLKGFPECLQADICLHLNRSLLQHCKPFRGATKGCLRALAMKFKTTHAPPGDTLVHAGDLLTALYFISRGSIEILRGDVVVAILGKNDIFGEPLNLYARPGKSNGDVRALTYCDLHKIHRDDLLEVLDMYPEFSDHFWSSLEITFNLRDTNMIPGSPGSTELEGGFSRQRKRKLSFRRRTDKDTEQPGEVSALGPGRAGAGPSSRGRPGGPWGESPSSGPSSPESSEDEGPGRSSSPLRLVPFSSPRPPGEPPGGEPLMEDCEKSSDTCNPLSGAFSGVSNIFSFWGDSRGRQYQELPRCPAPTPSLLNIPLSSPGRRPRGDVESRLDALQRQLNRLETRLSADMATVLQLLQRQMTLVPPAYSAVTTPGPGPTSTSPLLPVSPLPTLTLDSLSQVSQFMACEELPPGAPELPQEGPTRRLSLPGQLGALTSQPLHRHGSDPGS

[8] = molecular target: T1, Prostaglandin D2 receptor 2; assay: Antagonist activity at human CRTH2 receptor expressed in CHO/Ga16 cells co-expressing Galpha16 protein assessed as calcium flux by FLIPR assay; assay type: functional, cell-based
Summary of the method: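 CHO cells co-expressing Gα16 and stably transfected with human CRTH2; antagonism read as calcium flux; IC50 determined.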

Structure (SMILES): Cc1c(CC(=O)O)c2ccsc2n1S(=O)(=O)c1ccc(C#N)cc1
IC50 [1]: 3 µM

Structure (SMILES): Cc1c(CC(=O)O)c2ccsc2n1S(=O)(=O)c1ccc(S(=O)(=O)N2CCCC2)cc1
IC50 [1]: 0.39 µM

Structure (SMILES): Cc1c(CC(=O)O)c2ccsc2n1Cc1ccc(S(=O)(=O)N(C)C)cc1
IC50 [1]: 0.19 µM

Structure (SMILES): Cc1c(CC(=O)O)c2ccsc2n1Cc1ccc(S(=O)(=O)N2CCOCC2)cc1
IC50 [1]: 0.07 µM

Structure (SMILES): Cc1c(CC(=O)O)c2ccsc2n1Cc1ccc(S(=O)(=O)N(C)C2CCCCC2)cc1
IC50 [1]: 0.02 µM | IC50 [2]: > 50 µM | remaining at 0.5 h [3]: 57% | remaining at 0.5 h [4]: 62% | IC50 [7]: 31 µM

Structure (SMILES): Cc1c(CC(=O)O)c2ccsc2n1Cc1ccc(S(C)(=O)=O)cc1
IC50 [1]: 0.05 µM | IC50 [2]: > 50 µM | IC50 [8]: 0.13 µM | remaining at 0.5 h [3]: 90% | remaining at 0.5 h [4]: 91% | IC50 [7]: 31 µM

Structure (SMILES): Cc1c(CC(=O)O)c2ccsc2n1Cc1ccc(S(C)(=O)=O)cc1Cl
IC50 [1]: 0.01 µM | IC50 [2]: > 50 µM | remaining at 0.5 h [3]: 99% | remaining at 0.5 h [4]: 97% | IC50 [7]: 45 µM

Structure (SMILES): Cc1csc2c1c(CC(=O)O)c(C)n2S(=O)(=O)c1ccc(S(C)(=O)=O)cc1
IC50 [1]: 1.3 µM

Structure (SMILES): Cc1cc2c(CC(=O)O)c(C)n(Cc3ccc(S(C)(=O)=O)cc3)c2s1
IC50 [1]: 1.8 µM

Structure (SMILES): CS(=O)(=O)c1ccc(S(=O)(=O)n2cc(CC(=O)O)c3sccc32)cc1
IC50 [1]: 5 µM

Now from value to compound, other results behind:

IC50 [1]: 2.75 µM
Structure (SMILES): Cc1c(CC(=O)O)c2ccsc2n1S(=O)(=O)c1ccccc1

IC50 [1]: 1.63 µM
Structure (SMILES): Cc1c(CC(=O)O)c2ccsc2n1S(=O)(=O)c1ccc(F)cc1

IC50 [1]: 1.13 µM
Structure (SMILES): Cc1c(CC(=O)O)c2ccsc2n1S(=O)(=O)c1ccc(C(F)(F)F)cc1

IC50 [1]: 0.09 µM | IC50 [2]: > 50 µM | remaining at 0.5 h [3]: 100% | remaining at 0.5 h [4]: 100% | Cmax [5]: 7800 ng/mL | AUC [6]: 16400 ng·h/mL
Structure (SMILES): Cc1c(CC(=O)O)c2ccsc2n1S(=O)(=O)c1ccc(S(C)(=O)=O)cc1
IC50 [7]: > 100 µM

IC50 [1]: 0.23 µM
Structure (SMILES): Cc1c(CC(=O)O)c2ccsc2n1S(=O)(=O)c1ccc(S(=O)(=O)N2CCOCC2)cc1

IC50 [1]: 1.5 µM
Structure (SMILES): Cc1csc2c1c(CC(=O)O)c(C)n2Cc1ccc(S(C)(=O)=O)cc1

IC50 [1]: 0.33 µM
Structure (SMILES): Cc1cc2c(CC(=O)O)c(C)n(Cc3ccc(S(C)(=O)=O)cc3Cl)c2s1

IC50 [1]: 4 µM
Structure (SMILES): CS(=O)(=O)c1ccc(S(=O)(=O)n2cc(CC(=O)O)c3ccsc32)cc1
